The species entered for assay [1] is Rattus norvegicus. Briefly: Percent of maximal extent of inhibition was calculated by fitting [35S]TBPS inhibition data to a sigmoid function (rat brain cortical P2 membranes) at 10 uM concentration. Format: functional. In short, it runs like this:
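Rat cortical P2 membranes washed in 200 mM NaCl/50 mM Na-K phosphate, pH 7.4. Incubated 90 min at room temperature with 2 nM [35S]TBPS, 5 μM GABA and steroid in DMSO (0.5% final). Nonspecific binding defined with 2 μM unlabeled TBPS. Filtration, scintillation counting. Partial or full inhibition model chosen by F-test.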

The target of assay [2] is GABA-A receptor; anion channel. The assay is described as follows: Ability to allosterically modulate the binding of [35S]TBPS to gamma-aminobutyric-acid A receptor in rat brain cortical P2 membranes. It counts as cell membranes, Membrane. In short, it runs like this:
(§1)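 Rat cortical P2 membranes washed in 200 mM NaCl/50 mM Na-K phosphate pH 7.4. Incubated with 2 nM [35S]TBPS, 5 µM GABA and compound at nine concentrations from 1 nM to 10 µM final (DMSO 0.5% final), 90 min at room temperature. Nonspecific binding was defined with 2 µM unlabeled TBPS. Read-out was filtration and scintillation counting. IC50 and Imax came from partial or full inhibition fits chosen by F-test. Values are mean ± SEM of 3-9 experiments.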

The species named for assay [3] is Rattus norvegicus. The assay is described as follows: Percent of maximal extent of inhibition was calculated by fitting [35S]TBPS inhibition data to a sigmoid function (rat brain cortical P2 membranes). Format: functional. In short, it runs like this: as §1
For assay [4], the target named is GABA-A receptor; anion channel. Briefly: Allosteric modulation of [35S]TBPS binding to Gamma-aminobutyric acid A receptor in rat brain cortical P2 membranes (inhibits binding with two components). Format: cell membranes, Membrane. The essentials: as §1
Assay [5] deals with GABA-A receptor; alpha-1/beta-2/gamma-2 (Homo sapiens) (UniProt P14867+P47870+P18507). The assay is described as follows: Hill value, slope calculated from GABA-current potentiation in Xenopus oocytes. Format: functional, cell-based. The following applies: Oocyte. The essentials:
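Xenopus oocytes injected 1:1:1 with human α1, β2, γ2L cRNAs (~1 ng each per cell); two-electrode voltage clamp in frog Ringer (NaCl 115, KCl 2, CaCl2 1.8, HEPES 5 mM, pH 7.4). Steroid DMSO stocks diluted […] (DMSO 0.3% final). Increasing steroid applied on a GABA response set to ~5% of the 3 mM GABA maximum. Data fit to a four-parameter logistic; mean ± SEM.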

Usually IC50 stands for the midpoint of a concentration-inhibition curve. A high value points to a need for much substance. For the compound `CSC[C@@]1(O)CC[C@@]2(C)[C@@H](CC[C@@H]3[C@@H]2CC[C@]2(C)[C@@H](C(C)=O)CC[C@@H]32)C1`, the Imax in assay [1] is 46%. For the same compound, in assay [2], the IC50 is above 10000 nM.

For `CC(=O)[C@H]1CC[C@H]2[C@@H]3CC[C@@H]4C[C@H](O)CC[C@]4(C)[C@H]3CC[C@]12C` [ELTANOLONE], the Imax in assay [3] was 65%. Besides, in assay [4], the IC50 worked out at 44 nM.

As usually defined, the Hill coefficient is a measure of the steepness of the concentration-response curve. In the case of `CCCC(C)C1(CC)C(=O)NC(=O)NC1=O` (configuration not stated), in assay [3], the Imax was 100%. Moreover, the Hill coefficient in assay [5] was 1.

As for `CC(=O)[C@H]1CC[C@H]2[C@@H]3CC[C@H]4C[C@@](O)(CC#N)CC[C@]4(C)[C@H]3CC[C@]12C`, the Imax in assay [3] is 38%. Besides, the Hill coefficient in assay [5] was 1. The compound further showed an IC50 in assay [2] of 614 nM.

Take `CC(=O)[C@H]1CC[C@H]2[C@@H]3CC[C@H]4C[C@@](O)(COCc5ccccc5)CC[C@]4(C)[C@H]3CC[C@]12C`: in assay [3], the Imax was 57%. In assay [5], the Hill coefficient is 1.6. In assay [2], this compound yielded an IC50 of 376 nM.
